In ChEMBL document CHEMBL1240507, “Peptidic HIV integrase inhibitors derived from HIV gene products: structure-activity relationship studies” (Bioorg Med Chem, 2010) one finds Activity and IC50 data, which are given here for 21 molecules.

Calls of active or inactive are those of the source. No cut-off for these calls is given here.

Data set [1] relates to MT4. As to the kind of experiment: Cytotoxicity against human MT4 cells at 10 uM after 6 to 7 days. The format is cell-based. Conditions: mt4, 10 µM.
The target of data set [2] is T1, Human immunodeficiency virus type 1 integrase (Human immunodeficiency virus 1, UniProt Q7ZJM1). The data set is described as follows: Inhibition of HIV1 integrase strand transfer activity expressed in Escherichia coli after 60 mins. A digest of the protocol: (§1)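 Recombinant IN was expressed in and purified from E. coli, with 10% glycerol in all buffers. Reactions contained 400 nM IN, 20 nM 5'-end [³²P]-labeled oligonucleotide substrate and inhibitor at varied concentrations, with 10% DMSO alone as control. Reactions were stopped with EDTA/formamide loading dye. IC50 came from a logistic nonlinear fit.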
T1 sequence (Q7ZJM1 whole entry): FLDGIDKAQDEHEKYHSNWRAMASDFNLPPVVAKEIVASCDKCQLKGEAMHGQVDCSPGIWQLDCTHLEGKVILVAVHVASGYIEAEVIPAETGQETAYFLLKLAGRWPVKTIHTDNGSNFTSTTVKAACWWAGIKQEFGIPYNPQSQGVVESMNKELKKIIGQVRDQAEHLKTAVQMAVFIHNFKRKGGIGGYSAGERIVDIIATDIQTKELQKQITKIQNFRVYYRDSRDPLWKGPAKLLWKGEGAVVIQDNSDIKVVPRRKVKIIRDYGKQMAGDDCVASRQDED

Data set [3] addresses T1, Human immunodeficiency virus type 1 integrase. The data set is described as follows: Inhibition of HIV1 integrase 3'-processing activity expressed in Escherichia coli after 60 mins. Put shortly: as §1
Data set [4] relates to Human immunodeficiency virus 1. The data set is described as follows: Antiviral activity against HIV1 HXB2 infected in human MT4 cells assessed as protection against virus-induced cell death at 1.25 uM after 6 to 7 days by luciferase assay. The format is functional, organism-based. Put shortly:
(§2)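 MT-4 luciferase reporter cells (1×10^3 cells) were infected with HIV-1 HXB2 in the presence of peptides at various concentrations. At 6–7 days post-infection, cells were lysed and luciferase activity was read by chemiluminescence.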

Data set [5] concerns Human immunodeficiency virus 1. The data set is described as follows: Antiviral activity against HIV1 HXB2 infected in human MT4 cells assessed as protection against virus-induced cell death at 10 uM after 6 to 7 days by luciferase assay. The format is functional, organism-based. Put shortly:
as §2

The test system of data set [6] is Human immunodeficiency virus 1. As to the kind of experiment: Antiviral activity against HIV1 HXB2 infected in human MT4 cells assessed as protection against virus-induced cell death at 2.5 to 5 uM after 6 to 7 days by luciferase assay. The format is functional, organism-based. Put shortly: as §2
The test system of data set [7] is Human immunodeficiency virus 1. The data set is described as follows: Antiviral activity against HIV1 HXB2 infected in human MT4 cells assessed as protection against virus-induced cell death after 6 to 7 days by luciferase assay. Format: functional, organism-based. A digest of the protocol: as §2
The subject of data set [8] is Human immunodeficiency virus 1. As to the kind of experiment: Antiviral activity against HIV1 HXB2 infected in human MT4 cells assessed as protection against virus-induced cell death at 5 uM after 6 to 7 days by luciferase assay. The format is functional, organism-based. Put shortly: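 MT-4 luciferase reporter cells (1×10^3 per well) infected with HIV-1 HXB2 while exposed to a range of peptide concentrations. After 6–7 days post-infection, cells were lysed, luciferase activity was measured with a Steady-Glo kit, and chemiluminescence was read on a luminometer.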

Data set [9] has as its system MT4. The data set is described as follows: Cytotoxicity against human MT4 cells at >5 uM after 6 to 7 days. Format: cell-based.

`CC[C@H](C)[C@H](NC(=O)[C@H](CCCNC(=N)N)NC(=O)[C@H](Cc1ccccc1)NC(=O)[C@H](Cc1cnc[nH]1)NC(=O)[C@@H](NC(=O)[C@H](Cc1ccccc1)NC(=O)[C@H](CC(C)C)NC(=O)[C@H](CC(C)C)NC(=O)[C@H](CCC(N)=O)NC(=O)[C@H](CCC(N)=O)NC(=O)[C@H](CC(C)C)NC(C)=O)[C@@H](C)CC)C(=O)NCC(=O)N[C@@H](CCCNC(=N)N)C(=O)N[C@@H](CCCNC(=N)N)C(=O)N[C@@H](CCCNC(=N)N)C(=O)N[C@@H](CCCNC(=N)N)C(=O)N[C@@H](CCCNC(=N)N)C(=O)N[C@@H](CCCNC(=N)N)C(=O)N[C@@H](CCCNC(=N)N)C(=O)N[C@@H](CCCNC(=N)N)C(N)=O`: in the data set on MT4 [1], the Activity result is “Toxic”. Further, the IC50 – broadly, the point on the concentration scale where inhibition reaches its midpoint – in data set [2] is 60 nM; in data set [3], 130 nM.

Take `CC[C@H](C)[C@H](NC(=O)[C@H](C)NC(=O)[C@H](CCC(=O)O)NC(C)=O)C(=O)N[C@H](C(=O)N[C@@H](CCCNC(=N)N)C(=O)N[C@H](C(=O)N[C@@H](CC(C)C)C(=O)N[C@@H](CCC(N)=O)C(=O)N[C@@H](CCC(N)=O)C(=O)N[C@@H](CC(C)C)C(=O)N[C@@H](CC(C)C)C(=O)N[C@@H](Cc1ccccc1)C(=O)N[C@H](C(=O)N[C@@H](Cc1cnc[nH]1)C(=O)N[C@@H](Cc1ccccc1)C(=O)N[C@@H](CCCNC(=N)N)C(=O)N[C@H](C(=O)NCC(=O)N[C@@H](CCCNC(=N)N)C(=O)N[C@@H](CCCNC(=N)N)C(=O)N[C@@H](CCCNC(=N)N)C(=O)N[C@@H](CCCNC(=N)N)C(=O)N[C@@H](CCCNC(=N)N)C(=O)N[C@@H](CCCNC(=N)N)C(=O)N[C@@H](CCCNC(=N)N)C(=O)N[C@@H](CCCNC(=N)N)C(N)=O)[C@@H](C)CC)[C@@H](C)CC)[C@@H](C)CC)[C@@H](C)CC`: in data set [4], the result was Active. Besides, the half-maximal inhibitory concentration (IC50) in data set [2] came out at 40 nM; in data set [3], 90 nM. Besides, the result in data set [5] was inactive.

As to `CC[C@H](C)[C@H](NC(=O)[C@H](C)NC(=O)[C@H](CCC(=O)O)NC(C)=O)C(=O)N[C@H](C(=O)N[C@@H](CCCNC(=N)N)C(=O)N[C@H](C(=O)N[C@@H](CC(C)C)C(=O)N[C@@H](CCC(N)=O)C(=O)N[C@@H](CCC(N)=O)C(=O)N[C@@H](CC(C)C)C(=O)N[C@@H](CC(C)C)C(=O)N[C@@H](Cc1ccccc1)C(=O)N[C@H](C(=O)N[C@@H](CCC(=O)O)C(=O)N[C@@H](Cc1ccccc1)C(=O)N[C@@H](CCCNC(=N)N)C(=O)N[C@H](C(=O)N[C@@H](CCCCN)C(=O)N[C@@H](CCCNC(=N)N)C(=O)N[C@@H](CCCNC(=N)N)C(=O)N[C@@H](CCCNC(=N)N)C(=O)N[C@@H](CCCNC(=N)N)C(=O)N[C@@H](CCCNC(=N)N)C(=O)N[C@@H](CCCNC(=N)N)C(=O)N[C@@H](CCCNC(=N)N)C(=O)N[C@@H](CCCNC(=N)N)C(N)=O)[C@@H](C)CC)[C@@H](C)CC)[C@@H](C)CC)[C@@H](C)CC`, the outcome in data set [6] was Active.

For `CC[C@H](C)[C@H](NC(=O)[C@H](CCCNC(=N)N)NC(=O)[C@H](Cc1ccccc1)NC(=O)[C@H](Cc1cnc[nH]1)NC(=O)[C@@H](NC(=O)[C@H](Cc1ccccc1)NC(=O)[C@H](CC(C)C)NC(=O)[C@H](CC(C)C)NC(=O)[C@H](CCC(N)=O)NC(=O)[C@H](CCC(N)=O)NC(=O)[C@H](CC(C)C)NC(=O)[C@H](CCCCN)NC(=O)[C@H](CCCNC(=N)N)NC(=O)[C@@H](NC(=O)[C@@H](NC(=O)[C@H](CCC(=O)O)NC(=O)[C@H](CCC(=O)O)NC(C)=O)[C@@H](C)CC)[C@@H](C)CC)[C@@H](C)CC)C(=O)NCC(=O)N[C@@H](CCCNC(=N)N)C(=O)N[C@@H](CCCNC(=N)N)C(=O)N[C@@H](CCCNC(=N)N)C(=O)N[C@@H](CCCNC(=N)N)C(=O)N[C@@H](CCCNC(=N)N)C(=O)N[C@@H](CCCNC(=N)N)C(=O)N[C@@H](CCCNC(=N)N)C(=O)N[C@@H](CCCNC(=N)N)C(N)=O`, the outcome in [5] was inactive.

For Ac-AQQLLFIHFRIGRRRRRRRR-NH2, the Activity entry in [7] is “Dose-dependent effect”.

Consider Ac-EAEIRIKQQLLFIHFRIGRRRRRRRR-NH2, for which the result in data set [5] was Active.

For the molecule Ac-EAIERILKQLLFIHFRIGRRRRRRRR-NH2, in [6], the outcome was Active.

As to Ac-EAIIRILQELLFKHFRIGRRRRRRRR-NH2, the result in data set [5] was inactive.

With Ac-EAIIRILQQLEFIHKRIGRRRRRRRR-NH2, the outcome in data set [6] was Active.

Regarding Ac-EEIIRKLQQLLFIEFRIKRRRRRRRR-NH2, the outcome in [5] was inactive.

As to Ac-LAQLLFIHFRIGRRRRRRRR-NH2, the Activity result in the data set on MT4 [1] was “Toxic”; in [7] it was “Dose-dependent effect”.

With Ac-LQALLFIHFRIGRRRRRRRR-NH2, the values for the Activity entry (in the data set with MT4 [1]; in data set [7]) were “Toxic” and “Dose-dependent effect”, respectively.

As to Ac-LQQALFIHFRIGRRRRRRRR-NH2, the values for the Activity result (in the data set on MT4 [1]; in [7]) were “Toxic” and “Dose-dependent effect”, respectively.

On to Ac-LQQLAFIHFRIGRRRRRRRR-NH2, for which the Activity result in the data set with MT4 [1] is “Toxic”; in data set [7] it was “Dose-dependent effect”.

For the molecule Ac-LQQLLAIHFRIGRRRRRRRR-NH2, the results for the Activity result (in the data set with MT4 [1]; in [7]) were “Toxic” and “Dose-dependent effect”, respectively. Further, in data set [8], the outcome was inactive.

On to Ac-LQQLLFAHFRIGRRRRRRRR-NH2, for which the Activity entry was “Toxic” in the data set on MT4 [9] and “Dose-dependent effect” in [7]. Besides, the outcome in data set [8] was inactive.

For the molecule Ac-LQQLLFIAFRIGRRRRRRRR-NH2, the Activity entry with MT4 [9] is “Toxic”; in data set [7], “Dose-dependent effect”.

For the molecule Ac-LQQLLFIHARIGRRRRRRRR-NH2, the Activity result in the data set on MT4 [1] was “Toxic”; in [7], “Dose-dependent effect”.

Consider Ac-LQQLLFIHFAIGRRRRRRRR-NH2, for which the Activity result in the data set on MT4 [1] was “Toxic”; in data set [7] it was “Dose-dependent effect”.

For the molecule Ac-LQQLLFIHFRAGRRRRRRRR-NH2, in data set [7], the Activity result was “Dose-dependent effect”.

For Ac-LQQLLFIHFRIARRRRRRRR-NH2, in [3], the IC50 turned out to be 90 nM. Also, in data set [7], the Activity entry is “Dose-dependent effect”.
